Test results taken from article PMC12008863 (Journal of Translational Medicine, 2025).

Key:
rno-miR-223-3p = experiment: qPCR in rat retina; type: in vivo, rat (Sprague–Dawley); settings: increased by STZ; intravitreal AAV9, n = 3; Fig. 8A
VEGFA [1] = experiment: Western blot of rat retina; type: in vivo, rat (Sprague–Dawley); settings: intravitreal AAV9, n = 3; Fig. S13C
How it was run: (§1)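 STZ-diabetic male Sprague–Dawley rats (6–8 weeks) were given intravitreal AAV9 (5 μL, 1 × 10^12 vg/mL) every 8 weeks, with saline controls. Retinal protein was extracted in RIPA with protease and phosphatase inhibitors, run on 10% SDS–PAGE and transferred to PVDF. Membranes were blocked in 5% skimmed milk, probed with primary then secondary antibody, and developed by ECL.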

p-STAT4 [2] = experiment: Western blot of rat retinal tissue; type: in vivo, rat (Sprague–Dawley); settings: increased by STZ; intravitreal AAV9, n = 3; Fig. 8C
p-mTOR [3] = experiment: Western blot of rat retinal tissue; type: in vivo, rat (Sprague–Dawley); settings: increased by STZ; intravitreal AAV9, n = 3; Fig. 8G
Notch 1 [4] = experiment: Western blot of rat retinal tissue; type: in vivo, rat (Sprague–Dawley); settings: increased by STZ; intravitreal AAV9, n = 3; Fig. 8E
HIF-1α [5] = experiment: Immunohistochemistry of rat retina; type: in vivo, rat (Sprague–Dawley); settings: intravitreal AAV9, 16 weeks, n = 3; Fig. 6D
How it was run: (§2)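 Male Sprague–Dawley rats, 6–8 weeks old, with STZ-induced diabetic retinopathy. Under intraperitoneal ketamine (80 μg/g) and xylazine (4 μg/g), rats received 5 μL intravitreal AAV9 (1 × 10^12 vg/mL) carrying the test sequence every 8 weeks; saline as control; n = 8 rats per group. At 16 weeks, eyes were paraffin-embedded, cut at 5 μm and immunostained. Relative positivity ratio scored; mean ± SD.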

HIF-1α [6] = experiment: Western blot of rat retina; type: in vivo, rat (Sprague–Dawley); settings: intravitreal AAV9, n = 3; Fig. S13B
How it was run: as §1

VEGFA [7] = experiment: Immunohistochemistry of rat retina; type: in vivo, rat (Sprague–Dawley); settings: intravitreal AAV9, 16 weeks, n = 3; Fig. 6E
How it was run: as §2

STAT4 [8] = experiment: Western blot of rat retinal tissue; type: in vivo, rat (Sprague–Dawley); settings: increased by STZ; intravitreal AAV9, n = 3; Fig. 8C
p-AKT [9] = experiment: Western blot of rat retinal tissue; type: in vivo, rat (Sprague–Dawley); settings: increased by STZ; intravitreal AAV9, n = 3; Fig. 8F
PCNA = experiment: Immunohistochemistry of rat retina; type: in vivo, rat (Sprague–Dawley); settings: vs STZ and STZ + NC; intravitreal AAV9, 16 weeks, n = 3; Fig. 6C
How it was run: (§3)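 In the STZ-induced DR model in male SD rats, animals received intravitreal AAV9 (5 μL, 1 × 10^12 vg/mL, every 8 weeks; saline control; n = 8/group). At 16 weeks, eyeballs were paraffin-embedded and cut at 5 μm. Immunohistochemistry for fibronectin or PCNA followed, with relative positivity ratio quantified; n = 3.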

FBXW7 [10] = experiment: Western blot of rat retinal tissue; type: in vivo, rat (Sprague–Dawley); settings: decreased by STZ; intravitreal AAV9, n = 3; Fig. 8D
fibronectin = experiment: Immunohistochemistry of rat retina; type: in vivo, rat (Sprague–Dawley); settings: vs STZ and STZ + NC; intravitreal AAV9, 16 weeks, n = 3; Fig. 6B
How it was run: as §3

FBXW7 mRNA = experiment: qPCR in hRECs; type: cell-based, human; settings: high glucose, 1 μM, n = 5, Fig. 4C
How it was run: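 Total RNA came from hRECs grown 120 h in low-glucose, 25 mM high-glucose or mannitol control medium, with 1 μM test peptide or TTR homotetramer in high glucose. FBXW7 mRNA was quantified by qPCR with GAPDH as reference.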

FBXW7 [11] = experiment: Western blot in hRECs; type: cell-based, human; settings: high glucose (decreased by HG), 1 μM, n = 3; Fig. 4D, F
How it was run: (§4)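 hRECs (passages 5–6; 3000 cells/mL) were cultured 120 h in 5.5 mM glucose, 25 mM glucose or mannitol control medium, with 1 μM test peptide or TTR homotetramer added to high glucose. Lysis was in RIPA with protease/phosphatase inhibitors. Lysates were resolved on 10% SDS–PAGE, transferred to PVDF, blocked in 5% milk, probed and developed by ECL.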

hRECs [12] = experiment: Wound healing assay; type: cell-based, human; settings: high glucose, 1 μM, 24 h, n = 5; Fig. 3B, C
How it was run: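 Wound-healing kit assay on hRECs (passages 5–6) in high-glucose (25 mM) phenol red-free DMEM containing 1 μM test compound. Low glucose (5.5 mM) and mannitol (20 mM) osmotic controls included. Closure followed over 24 h; n = 5; mean ± SD, one-way ANOVA with LSD post hoc test.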

STAT4 [13] = experiment: Western blot in hRECs; type: cell-based, human; settings: high glucose (increased by HG), 1 μM, n = 3; Fig. 4D, E
How it was run: as §4

p-AKT [14] = experiment: Western blot in hRECs; type: cell-based, human; settings: high glucose (increased by HG), 1 μM, n = 3; Fig. 4D, H
How it was run: as §4

hRECs [15] = experiment: Tube formation assay; type: cell-based, human; settings: high glucose, 1 μM, basement membrane matrix, 4 h, n = 5; Fig. 3D, E
How it was run: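 hRECs (passages 5–6) in 25 mM glucose medium with 1 μM test peptide or TTR homotetramer, plus low-glucose and mannitol osmotic controls, were plated on basement membrane matrix. Tube formation was then assessed.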

[16] = Kidney and liver pathological indexes; type: in vivo, rat (Sprague–Dawley); settings: serum, STZ rats (raised vs normal), intravitreal AAV9
How it was run: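 STZ-diabetic male SD rats were given intravitreal AAV9 every 8 weeks (5 μL, 1 × 10^12 vg/mL) or saline. Serum ALT, AST and ALP activities and BUN and creatinine concentrations were measured on an automatic biochemical analyzer.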

hRECs [17] = experiment: Cell entry and localization in hRECs; type: cell-based, human; settings: 1 μM, 2 h incubation, HG medium, 37 °C; confocal microscopy; Fig. 1D
How it was run: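 Passage-6 hRECs spent 24 h in high-glucose medium at 37 °C, then 2 h with 1 μM test peptide, TTR homotetramer or scrambled peptide. Cells were PBS-washed, fixed (4% PFA, 20 min), permeabilized (0.1% Triton X-100) and stained overnight at 4 °C with anti-hnRNPA2B1, anti-TTR or anti-His-tag. Alexa Fluor 488/594 secondaries and Hoechst 33342 were used; imaging was confocal.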

p-STAT4 [18] = experiment: Western blot in hRECs; type: cell-based, human; settings: high glucose (increased by HG), 1 μM, n = 3; Fig. 4D, E
How it was run: as §4

hRECs [19] = experiment: Apoptosis; type: cell-based, human; settings: Annexin V flow cytometry; hyperglycemia; Fig. S7
How it was run: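 hRECs (passages 5–6) were seeded at 3000 cells/mL and grown 120 h in low-glucose (5.5 mM), high-glucose (25 mM) or low-glucose + 20 mM mannitol (osmotic control) medium. TTR homotetramer (1 μM) or test peptide (1 μM) was added to the high-glucose medium. Apoptosis was measured by FITC Annexin V staining and flow cytometry.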

hRECs [20] = experiment: CCK-8 proliferation assay; type: cell-based, human; settings: 1 μM, 5 days
How it was run: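 hRECs (passages 5–6; 3000 cells/mL) were grown in 25 mM glucose medium with 1 μM test peptide or TTR homotetramer, with 5.5 mM glucose and mannitol osmotic controls. Proliferation was read by CCK-8 after 5 days of culture; n = 5.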

Notch 1 [21] = experiment: Western blot in hRECs; type: cell-based, human; settings: high glucose (increased by HG), 1 μM, n = 3; Fig. 4D, G
How it was run: as §4

hRECs [22] = experiment: EdU DNA synthesis assay; type: cell-based, human; settings: high glucose (25 mM), 1 μM, n = 5; Fig. 2A, B
How it was run: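 hRECs (passages 5–6; 3000 cells/mL) were kept in 25 mM glucose medium with 1 μM test peptide or TTR homotetramer, with low-glucose and mannitol controls. DNA synthesis was detected with an EdU labeling kit by confocal imaging, nuclei counterstained with Hoechst 33342; n = 5.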

p-mTOR [23] = experiment: Western blot in hRECs; type: cell-based, human; settings: high glucose (increased by HG), 1 μM, n = 3; Fig. 4D, I
How it was run: as §4

hRECs [24] = settings: high-glucose environment; ref [33], [34]; cited from earlier work
STAT4 mRNA = experiment: qPCR in hRECs; type: cell-based, human; settings: high glucose, 1 μM, n = 5, Fig. 4A
How it was run: (§5)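 hRECs (passages 5–6) cultured 120 h in high-glucose (25 mM) medium with 1 μM test compound, alongside low-glucose and mannitol osmotic controls. Total RNA extracted and measured by qPCR: STAT4 mRNA normalised to GAPDH; hsa-miR-223-3p against a cel-miR-39-3p spike-in control. n = 5; mean ± SD; one-way ANOVA with LSD test.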

hsa-miR-223-3p = experiment: qPCR in hRECs; type: cell-based, human; settings: high glucose, 1 μM, n = 5, Fig. 4B
How it was run: as §5

VEGFA [25] = experiment: Western blot in hRECs; type: cell-based, human; settings: high glucose (enhanced by HG), n = 3; Fig. S8A, C
hnRNPA2B1 = settings: ref [33], [34]; cited from earlier work

TTR overexpression: Rat TTR (GenBank: AAH86946.1) cloned into the pAAV-MCS vector and packaged in AAV9, intravitreal
rno-miR-223-3p expression (rno-miR-223-3p): reversed | VEGFA level (western blot) (VEGFA [1]): neither THIP-4 administration nor elevated TTR expression affected the levels | p-STAT4 protein level (p-STAT4 [2]): significantly reversed | p-mTOR protein level (p-mTOR [3]): significantly reversed | Notch 1 protein level (Notch 1 [4]): significantly reversed | HIF-1α level (IHC) (HIF-1α [5]): neither THIP-4 administration nor TTR overexpression affected the levels | HIF-1α level (western blot) (HIF-1α [6]): neither THIP-4 administration nor elevated TTR expression affected the levels | VEGFA level (IHC) (VEGFA [7]): neither THIP-4 administration nor TTR overexpression affected the levels | STAT4 protein level (STAT4 [8]): significantly reversed | p-AKT protein level (p-AKT [9]): significantly reversed | PCNA positivity ratio (PCNA): lower | FBXW7 protein level (FBXW7 [10]): significantly reversed | fibronectin positivity ratio (fibronectin): lower

transthyretin [TTR]
FBXW7 expression level (FBXW7 mRNA): this trend was reversed | FBXW7 protein level (FBXW7 [11]): significantly reversed | wound healing (hRECs [12]): significantly inhibited the accelerated hREC healing | STAT4 protein level (STAT4 [13]): significantly reversed | p-AKT protein level (p-AKT [14]): significantly reversed | tube length (tube formation) (hRECs [15]): reversed by TTR and the THIPs | ALT activity ([16]; Fig. S12D): could not be affected by TTR or THIP-4 | AST activity ([16]; Fig. S12E): could not be affected by TTR or THIP-4 | ALP activity ([16]; Fig. S12F): could not be affected by TTR or THIP-4 | cellular localization (hRECs [17]): mainly accumulated in the nucleus and their signals overlapped with that of hnRNPA2B1 | p-STAT4 protein level (p-STAT4 [18]): significantly reversed | apoptosis (hRECs [19]): not significantly influenced | proliferation (CCK-8), high glucose (hRECs [20]; high glucose (25 mM), n = 5, Fig. 2C): significantly abrogated | proliferation (CCK-8), low glucose (hRECs [20]; low glucose (5.5 mM), Fig. S6): neither TTR nor the THIPs inhibited hREC proliferation | Notch 1 protein level (Notch 1 [21]): significantly reversed | DNA synthesis (EdU) (hRECs [22]): significantly reversed this trend | p-mTOR protein level (p-mTOR [23]): significantly reversed | neovascularization of hRECs (hRECs [24]): inhibits the neovascularization of hRECs in a high-glucose environment | STAT4 expression level (STAT4 mRNA): reversed in the presence of TTR or the THIPs | hsa-miR-223-3p expression level (hsa-miR-223-3p): reversed in the presence of TTR or the THIPs | VEGFA level (VEGFA [25]): neither the THIPs nor TTR could reverse this effect | level of hnRNPA2B1 (hnRNPA2B1): could not affect the level of hnRNPA2B1
